# This excerpt belongs to a sample that is enriched for hits.
# Lung fibro prol – blocks proliferation of human lung fibroblasts; LL 47 human lung fibroblast viability, ATP luminescence; stronger effect = lower value; viability, % at 10 µM; 85,000 compounds, 1.1% hits; AID 719;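 active means viability at or below 50% in the single dose screen; inactive means viability above 50%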;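 further: compound exposure lasted 72 h before the ATP readout; 100% = median luminescence of untreated cell-only wells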
#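 Times – overnight cell rest, 72 h compound treatment at 37 °C · Test system – human lung fibroblast line LL 47, low passage · Amount – 1,150 cells in each well · Controls – cell-only wells, no compound · Doses – 0.1% DMSO in all compound wells · Measured by – CellTiter-Glo luminescence · Buffer or medium – IMEM plus 15% FBS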
# PTEN del growth – suppresses growth of cells with PTEN deletion | HCT116 PTEN-null viability, CellTiter-Glo, 60 h; stronger effect = lower value | viability, % at 10 µM | 140,000 compounds, 1.2% hits | AID 827;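 active means viability at or below a set limit, 4 SD under the median of all tested compounds, cut at about 3.7% in these data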;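 further: PTEN knockout HCT116 line with beta catenin targeted HCT116 as companion control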
# HCT116 bCat-KO – beta-catenin-lacking colon tumor cell growth suppression; viability, % at 10 µM; HCT116 beta-catenin knockout viability, CellTiter-Glo, 60 h; stronger effect = lower value; 140,000 compounds, 1.5% hits;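 active means viability at or under a set limit, the compound median less 4 SD, cut at about 6% in these data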;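 further: 0% = Hyamine 1622 control at 20 µM and 100% = untreated cell control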
# H69AR growth 86K – blocks growth of human H69AR lung tumor cells. H69AR lung tumor viability, ATP luminescence, 72 h; stronger effect = lower value. viability, % at 10 µM. 85,000 compounds, 6% hits. AID 598;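 active means viability at or below 40%; inactive means viability above 40%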;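 further: multidrug resistant small cell line overexpressing MRP-1 efflux transporter; 100% = mean luminescence of untreated control wells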
# HUVEC inhibit – blocks proliferation of human endothelial cells. HUVEC proliferation, CellTiter-Glo luminescence, 72 h; stronger effect = lower value. viability, % at 10 µM (by protocol). 86,000 compounds, 1.1% hits;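 active means viability at or below 30%; inactive means viability above 30%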;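 further: 100% = median luminescence of DMSO-only cell control wells on each plate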
# Active calls of the source: *; · = not tested or not shown.
SMILES,Lung fibro prol,PTEN del growth,HCT116 bCat-KO,H69AR growth 86K,HUVEC inhibit
COC(=O)C(C)Sc1nc2c(c(-c3ccc(OC)cc3)c1C#N)-c1ccccc1C2=O (stereo not given),87.8,·,·,34.2*,55.3
CC(C)NC(=S)NCc1cccnc1,·,92.5,95.4,·,·
CC(NC(=O)OCc1ccccc1)C(=O)Oc1cc2oc(=O)cc(-c3ccccc3)c2cc1Cl (stereo not given),·,96.4,96.7,·,·
CCOc1cc(/C=N/NC(=O)CSc2nnc(C)s2)ccc1OCc1ccccc1Cl,·,44.1,54.9,·,·
CC(=O)C1C(c2cccc(F)c2)NC(=O)NC1(O)C(F)(F)F (stereo not given),96.8,92.7,97.8,104.1,97.0
O=C(Nc1ccc(NC(=O)c2sc3ccccc3c2Cl)cc1Cl)c1ccco1,·,57.6,40.6,·,·
CCOc1ccc(C(C)(C)C)cc1S(=O)(=O)N1CCOCC1,97.3,79.1,77.0,79.7,90.4
Nc1cc(C(=O)O)ccc1Nc1ccc(F)c(F)c1,101.3,96.1,90.5,99.9,100.1
CCCCCCc1cc2cc(S(=O)(=O)c3ccc(F)c(Cl)c3)c(=O)oc2cc1O,·,3.1*,2.9*,·,·
Fc1cccc(Cl)c1/C=N/Nc1c(Cl)cncc1Cl,·,79.8,77.8,·,·
O=C(Cn1ncc(Cl)c(Cl)c1=O)NCC1CCCCC1,·,1.5*,1.8*,·,·
COc1ccc(CCC(=O)Nc2cc(Cl)ccc2OC)cc1,90.9,68.8,69.0,24.2*,82.4
C=CCOC(=O)C(C#N)c1nc2ccccc2nc1N1CCC(C(=O)OCC)CC1 (stereo not given),97.1,78.5,86.3,39.2*,90.7
CCCCN(C)Cc1c(C)[nH]c2ccc(OCC)cc2c1=O,99.4,100.8,87.3,89.2,98.2
N#C/C(=C\c1ccc(Sc2ccc(Cl)cc2)o1)c1nc2ccccc2[nH]1,·,34.4,53.3,·,·
NC(=O)C1CCN(c2nc(C3CC3)nc3c2nnn3Cc2ccccc2Cl)CC1,94.3,82.6,83.5,31.1*,84.5
Oc1ccc(CNc2ccccc2)c2cccnc12,88.5,5.5,7.4,35.6*,71.5
CC1(C)Cc2c(c(N3CCOCC3)nc3sc4c(NN)ncnc4c23)CS1,17.3*,3.8,2.8*,46.2,6.3*
CS(=O)(=O)N1CCC(C(=O)N2CCC(Cc3ccccc3)CC2)CC1,111.4,89.3,94.7,79.4,102.9
O=C(Nc1ccc(F)cc1)Nc1cc(OCC(F)(F)F)cc(OCC(F)(F)F)c1,·,3.7*,5.5*,·,·
C/C(=N\OC(=O)c1ccccc1F)c1nccs1,·,93.3,107.8,·,·
COc1cccc(C2CC(c3c(-c4ccccc4)c4cc(Cl)ccc4[nH]c3=O)=NN2S(C)(=O)=O)c1OC (stereo not given),90.8,36.9,54.5,21.9*,55.8
Cc1c(NC(=O)c2nn3c(c2Br)NC(c2ccccc2)CC3C(F)(F)F)c(=O)n(-c2ccccc2)n1C (stereo not given),·,95.2,92.9,·,·
COc1cccc(NC(=O)CCc2nc(-c3ccccc3F)no2)c1,99.8,109.5,103.6,89.3,82.2
Cc1cc(NC(=O)C2CCCCC2)nc2c1c(=O)oc1ccccc12,·,91.8,90.6,·,·
SMILES,Lung fibro prol,PTEN del growth,HCT116 bCat-KO,H69AR growth 86K,HUVEC inhibit
CCOC(=O)c1c(Nc2ccc(Cl)cc2)sc(/C=C2\C=Nc3ccccc32)c1O,45.9*,14.0,37.2,2.7*,12.0*
N#Cc1cn(OCc2ccccc2)c(=O)[nH]c1=O,·,101.5,96.4,·,·
COCc1ccc(O)c2ncccc12,3.0*,2.1*,2.2*,1.1*,6.0*
Cc1nc(Nc2ccc(F)cc2)[nH]c(=O)c1CCC(C)C,·,48.5,62.2,6.7*,75.0
Cc1cccc(C(=O)N2CCC(Cc3ccccc3)CC2)c1[N+](=O)[O-],·,77.6,61.9,·,·
CC(=O)/C(CN1CCCCC1)=N\O,98.3,94.9,117.0,101.9,93.2
O=C(Nc1nnc(SCc2ccc(F)cc2)s1)C1CC(=O)N(Cc2ccccc2)C1 (stereo not given),·,93.3,82.4,·,·
CCN(CC)c1ccc(NC(=O)c2ccccc2F)cc1,70.9,30.5,32.9,25.6*,46.7
C=CCOC(=O)C1=C(C)NC(SCC(=O)N(CC)CC)=C(C#N)C1c1ccco1 (stereo not given),94.7,73.4,89.4,35.4*,94.0
Cc1nc2c(c(=O)n1CC1CCCO1)c1nc3ccccc3nc1n2CCC(C)C (stereo not given),89.7,·,·,93.3,83.6
CC1C/C(=N\Nc2ccc(S(N)(=O)=O)cc2[N+](=O)[O-])CC(C)(C)C1 (stereo not given),·,61.2,61.5,·,·
Cc1ccc(-c2nn(-c3ccccc3)cc2/C=N/NC(=O)CSc2nnc(C)n2-c2ccccc2)cc1,·,3.4*,3.6*,·,·
O=S(=O)(NCc1ccccc1)c1ccc(S(=O)(=O)N2CCCCC2)cc1,97.9,80.4,72.1,82.0,90.6
COc1ccc(Oc2ccc(/C=C/C(=O)c3cccc(OC)c3)cc2[N+](=O)[O-])cc1,·,1.9*,2.0*,·,·
COc1ccc(CCNC(=O)c2ccn[nH]2)cc1OC,94.2,101.8,103.3,89.9,95.5
CC1CCN(S(=O)(=O)c2ccc(S(=O)(=O)NCc3ccccc3)cc2)CC1,89.5,46.1,50.5,38.3*,76.1
CCN(CC)c1ccc(/C=N/NC(=S)NCc2ccccc2)c(O)c1,·,15.3,19.8,·,·
Cc1nc(Nc2nc(-c3ccccc3)cc(=O)[nH]2)nc2ccccc12,13.2*,·,·,14.3*,5.0*
Cc1ccc(CNC(=O)CSc2c3c(nc4cc(Cl)ccc24)CCCC3)o1,87.3,61.8,70.5,2.7*,81.7
Cc1cc(CN2CCN(CCC#N)CC2)c(O)c(C2(C)CCCCC2)c1,94.9,82.9,72.7,38.2*,95.2
CC(/C=N/Nc1nnc2c(n1)[nH]c1ccccc12)=C\c1ccco1,113.7,84.7,89.0,34.5*,97.5
CCOC(=O)c1ccc(N=c2sc(C(=O)OC)cc(=O)n2C2CC2)cc1,93.9,66.2,69.8,33.5*,49.3
O=C(NCc1ccccc1)c1ccccc1OCC(=O)N1CCCCC1,·,98.7,99.7,·,·
CCCCCCc1cc2cc(C(=O)Nc3ccc(OC)cc3)c(=O)oc2cc1O,·,56.8,65.8,·,·
Cc1cccc(CC(=O)Nc2cc(C)c3c(=O)oc4ccccc4c3n2)c1,87.1,87.1,85.0,11.5*,61.8
SMILES,Lung fibro prol,PTEN del growth,HCT116 bCat-KO,H69AR growth 86K,HUVEC inhibit
CCN1CCN(c2ccc(NC(=O)c3cccc(OCc4ccccc4)c3)cc2)CC1,77.9,3.5*,7.6,44.4,46.1
Cc1ccc(NC(=O)CSc2nn(-c3ccccc3)c(=S)s2)cc1S(=O)(=O)N(C)C,·,15.2,10.1,·,·
COc1ccc(C(C[N+](=O)[O-])C2(c3ccc(OC)c(OC)c3)C(=O)c3ccccc3C2=O)cc1 (stereo not given),·,2.1*,2.5*,·,·
CCNc1ccc2noc3c2c1C(=O)c1ccccc1-3,87.5,46.1,32.9,17.6*,68.6
COc1ccc(-c2nc(C(N)=O)c3[nH]c(=O)n(-c4cccc(Cl)c4)c3n2)cc1OC,7.5*,2.3*,6.6,2.1*,32.3
O=C(Nc1cccc(Cl)c1)Nc1nnc(CC2=CCCCC2)s1,·,3.4*,8.0,·,·
O=C1CN(C(=O)c2ccccn2)c2ccccc2N1,92.1,99.0,102.3,91.7,102.6
CCN(CC)c1ccc2cc(C(=O)Nc3ccccn3)c(=O)oc2c1,96.2,100.3,99.4,92.8,93.6
CCCNC1=C(N(C(C)=O)c2cccc(F)c2)C(=O)c2ccccc2C1=O,·,0.8*,1.0*,·,·
Cc1ccnc(NC(=S)NC(=O)/C=C/c2ccco2)c1,71.7,23.7,19.1,25.9*,64.2

# Screening results as filed in PubChem.
